M5 PAM: CHRM5 positive allosteric modulation; P08912; activation, % at 3 µM; hit rate 0.3% among 360,000; CHO-K1 hM5, Fluo-8 calcium, ACh EC20 PAM; 0% = ACh EC20, 100% = ACh EC100;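 active = activation above the run cutoff, the mean activation of all test compounds plus 3 SD, cut at about 18% in these data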
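Measured by: Fluo-8 calcium fluorescence; material: human M5 receptor in CHO-K1 cells; schedule: Post-acetylcholine fluorescence recording 140 s; benchmarks: low control EC20 acetylcholine (0%), high control EC100 acetylcholine (100%); read-out: Max/basal fluorescence ratio as % of EC20–EC100 ACh window; compound: single dose, 3 µM nominal final test concentration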
CHRM4 antagonist: CHRM4 antagonism in calcium assay. P08173. CHO-hM4 cells, ACh EC80, Fluo-8 calcium fluorescence. inhibition, % at 3 µM. hit rate 0.73% among 360,000. AID 624125;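 active = inhibition above its plate's cutoff, the mean inhibition of sample wells plus 3 SD, cut at about 27% in these data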;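 note: 0% = acetylcholine EC80 with DMSO and 100% = DMSO without agonist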
Target sequence (P08173 whole entry, looked up): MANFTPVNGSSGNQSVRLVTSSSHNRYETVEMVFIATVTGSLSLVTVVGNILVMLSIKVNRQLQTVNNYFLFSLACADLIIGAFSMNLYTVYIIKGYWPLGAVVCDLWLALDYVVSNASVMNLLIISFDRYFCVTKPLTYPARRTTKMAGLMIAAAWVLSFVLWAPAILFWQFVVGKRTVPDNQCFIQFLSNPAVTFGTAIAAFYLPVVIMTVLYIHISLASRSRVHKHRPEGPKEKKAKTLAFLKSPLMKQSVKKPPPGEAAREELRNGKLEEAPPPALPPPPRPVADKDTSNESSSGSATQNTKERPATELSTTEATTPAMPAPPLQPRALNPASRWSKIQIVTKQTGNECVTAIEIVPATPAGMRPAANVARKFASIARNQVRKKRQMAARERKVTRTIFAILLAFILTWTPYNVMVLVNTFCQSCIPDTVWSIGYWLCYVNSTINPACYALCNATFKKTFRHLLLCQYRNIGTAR
CHRM4 PAM: positive allosteric modulators of human muscarinic M4 receptor. P08173. CHO-K1 hM4/Gqi5, Fluo-8 calcium fluorescence, ACh EC20; 0% = ACh EC20, 100% = maximal ACh. activation, % at 3 µM. hit rate 0.4% among 360,000;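 active = activation above its plate's cutoff, the mean activation of sample wells plus 3 SD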
M5 antag: CHRM5 antagonism in calcium assay. CHO-hM5 cells, Fluo-8 calcium fluorescence, ACh EC80. inhibition, % at 3 µM. hit rate 0.59% among 360,000;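 active = inhibition above a per-plate cutoff, the mean of that plate's test compounds plus 3 SD, cut at about 27% in these data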;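 note: 0% = acetylcholine EC80 with DMSO and 100% = DMSO without agonist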
M5 ag: CHRM5 agonism in calcium assay; P08912; CHO-K1 hM5 cells, Fluo-8 calcium fluorescence; 0% DMSO wells, 100% maximal acetylcholine response; activation, % at 3 µM; hit rate 0.19% among 360,000; AID 624037;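 active = activation above the run's mean over test compounds plus 3 SD, cut at about 23% in these data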;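 note: signal is peak over basal fluorescence ratio across the kinetic read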
CHRM4 agonist: agonists of human muscarinic M4 receptor (CHRM4) | hit rate 0.14% among 360,000 | activation, % at 3 µM | CHO-K1 hM4/Gqi5, Fluo-8 calcium fluorescence; vehicle 0%, full acetylcholine response 100% | P08173 | AID 624127;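 active = activation above the run mean over all test wells plus 3 SD, cut at about 32% in these data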;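 note: peak over basal fluorescence ratio per well then scaled between controls; 0% = DMSO wells and 100% = acetylcholine at EC100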
Starred values were filed as active, the others as inactive. Compounds with a hit are over-represented: about 1.8% of the library has one in this group of screens.

SMILES	M5 PAM	CHRM4 antagonist	CHRM4 PAM	M5 antag	M5 ag	CHRM4 agonist
CCOC(=O)C1CCCN(C2CCN(Cc3nc(-c4ccccc4)no3)CC2)C1 (stereo not given)	-17.8	13.6	-11.9	44.6*	-10.4	1.2
CCCC(O)(c1ccc(CC)cc1)C(CN1CCOCC1)c1ccccc1 (stereo not given)	-5.4	2.4	-10.8	-2.3	-10.5	-1.7
O=C1CSC(c2ccccn2)N1c1ccccc1F (stereo not given)	-6.5	-4.5	5.8	30.3*	-1.3	0.3
CC(C)CCN1CCN(CC(c2ccccc2)c2ccccc2)CC1CCO (stereo not given)	-15.8	15.1	-15.2	10.5	-10.1	0.6
Cc1cnc(C(=O)OC(C)C(=O)NC2CCCc3ccccc32)cn1 (stereo not given)	12.1	-7.9	17.0	-4.6	-2.2	1.3
N#CCCN1CCCc2cc(N=Nc3ccc(C(F)(F)F)cc3)ccc21	20.0*	7.0	1.6	-2.9	-2.8	0.7
O=C(NCCN1CCCC1)c1ccc(Cn2c(=S)[nH]c3ccc(Br)cc3c2=O)cc1	-33.4	1.2	-13.0	26.1	45.6*	6.0
Cc1ccc(NS(=O)(=O)c2ccc(C3CCCCC3)cc2)cc1	-17.5	48.9*	-17.8	27.4*	4.6	12.3
O=[N+]([O-])c1ccc(Sc2cccc[n+]2[O-])c2nonc12	-13.7	64.0*	-41.6	40.9*	16.6	6.1
O=C1/C(=C\c2ccc(O)c(O)c2)SC(=S)N1Cc1ccccc1	-8.8	23.3	-9.6	22.0	15.1	20.4
CN(C)c1ccc(CC(=O)N2CCCCC2c2cc(C(=O)Nc3cccc(C#N)c3)no2)cc1 (stereo not given)	-8.0	-3.2	-4.8	2.1	0.7	7.7
CC(=O)Nc1ccc(CN2C(=O)C(C)(C)ON=C2c2ccc(NC(C)=O)cc2)cc1	-0.8	-0.8	-0.1	3.1	0.2	-0.1
CCCCNc1c(-c2ccc(-c3ccc(C(C)=O)cc3)c(OC)c2)nc2cc(C)ccn12	-36.1	25.4	-13.1	17.1	-9.8	6.5
Cc1nc(N)c(C#N)c(-c2ccccc2Cl)c1C	-0.2	-0.8	28.8*	-4.2	10.5	1.8
CCOC(=O)c1ccc2c(c1)n(CC)c(/C=C/N(C)c1ccccc1)[n+]2CC	4.0	-2.4	-6.7	-5.3	-1.4	-0.1
CCCCCC[N+](C)(C)CCSSCC[N+](C)(C)CCCCCC	2.1	-4.9	4.4	8.8	-5.4	0.4
COc1ccccc1CNC(=O)COC(=O)c1cccc(-n2cnnn2)c1	-1.8	-23.3	4.1	-3.2	0.0	8.3
COc1cc2c(cc1OC)C(=O)N1[C@H]3c4ccccc4OC[C@@H]3[C@H](c3ccccc3)[C@]1(C)C(=O)N2	-2.3	-3.5	8.4	11.0	2.4	2.5
Nc1nc2ccccc2n1S(=O)(=O)c1ccc(Cl)cc1	-18.4	51.9*	-14.3	40.3*	-3.7	2.4
COc1cc(OC)cc(C(=O)Nc2ccccc2C(=O)NCc2cccnc2)c1	-7.6	-1.1	-11.3	28.2*	-2.5	13.8
COc1cc(/C=C(/C#N)c2ccc(F)cc2)ccc1Oc1ccc([N+](=O)[O-])cn1	-20.8	15.2	-12.4	35.4*	-3.5	7.7
CCN(CC)c1ccc(/C=C2/SC(=O)N(C(C)C)C2=O)o1	1.9	41.0*	-4.2	10.9	2.2	3.3
Cc1c(CNCC(C)c2ccccc2)c(C(=O)O)c(C)n1Cc1ccccc1 (stereo not given)	2.2	7.2	-7.3	8.8	-1.1	0.4
Cc1ccc2c(c1)C(=O)C(=O)N2Cc1ccc(Cl)cc1	-3.3	1.4	-3.9	-0.4	34.5*	8.2
CC(=O)Nc1ccc(C(=O)NC2CCSc3ccccc32)cc1 (stereo not given)	-5.1	1.1	2.0	0.5	-5.5	1.5
SMILES	M5 PAM	CHRM4 antagonist	CHRM4 PAM	M5 antag	M5 ag	CHRM4 agonist
COc1ccc(C(CNC(=O)c2cc3ccccc3cc2OC)N2CCCC2)cc1 (stereo not given)	20.1*	-12.8	27.4	-1.8	-1.4	8.9
CN(CC(=O)N1CCN(C2CCCCC2)CC1)S(=O)(=O)c1cccc2nsnc12	-1.8	29.1*	1.0	2.0	0.3	2.0
CC(C)CCC1CC(CSC(=N)N)OC1=O (stereo not given)	21.0*	0.1	2.4	-2.2	-16.8	0.4
Cc1c(Cl)cccc1NC(=S)N1CCCCCC1	12.2	-3.4	5.2	-3.4	-1.6	0.3
CN(C)c1ccc(C=Cc2nccc3ccccc23)cc1	-19.3	22.9	-16.6	28.9*	29.0*	36.1*
NC(=S)Nn1c(-c2ccccc2)nc2ccccc2c1=O	22.1*	-1.7	17.5	-4.0	1.9	2.2
CC(=O)OCC1(C)CN(c2ccccc2)NC1=O (stereo not given)	1.4	-3.6	1.3	1.2	1.5	0.5
O=C(NCC(=O)N1CCC2(CC1)NCCc1[nH]cnc12)c1cccc(Cl)c1	6.9	-3.7	1.0	-6.0	-2.9	0.0
O=C(NCCCO)C(=O)Nc1cc2c3c(c1)CCC(=O)N3CCC2	-3.0	7.7	-1.4	17.2	-3.1	0.8
COCCN(Cc1ccc(OC)cc1)c1c(C)nc2ccc(C(=O)NCCc3c[nH]c4ccccc34)cn12	-11.3	-9.6	-3.5	17.8	1.1	10.2
O=C1NC[C@@H](Cc2cccc3ccccc23)N(CCc2cccc(F)c2)C1=O	-7.2	8.7	19.4	4.5	2.1	1.0
CN(C)CCN(C(=O)c1ccc(C(=O)c2ccccc2)cc1)c1nc2cc3c(cc2s1)OCCO3	0.5	-9.3	2.5	6.9	-6.0	1.0
Cc1nn2c(SCC(=O)c3cccs3)cc(C(C)(C)C)nc2c1-c1ccccc1	1.6	-2.6	6.7	5.8	-0.4	1.0
CCc1ccc(-c2csc(NC(=O)C3CC(=O)N(c4ccc5c(c4)OCCO5)C3)n2)cc1 (stereo not given)	-12.3	-2.6	30.1*	-0.6	1.6	4.7
CCNC(=O)CC1C(=O)N(CC)C(=S)N1NC(=O)c1ccccc1 (stereo not given)	28.1*	20.6	16.6*	28.5*	1.0	4.9
O=C(CC[C@H]1O[C@@H](n2ccc(=O)[nH]c2=O)[C@H](O)[C@@H]1O)NCc1ccccc1	-2.5	2.4	3.8	2.1	1.7	0.6
O=C1CC(=C(c2ccccc2)c2ccccc2)C(=O)N1CCCN1CCN(c2cccc(Cl)c2)CC1	-22.2	28.1*	-21.7	3.0	-8.2	-1.0
NC(=O)C1CCN(C(=O)CNC(=O)c2ccc(F)cc2)CC1	4.4	-2.9	-1.6	17.9	-0.2	0.0
CCOc1ccc(NS(=O)(=O)c2ccc(C(=O)N3CC(C)OC(C)C3)cc2)cc1 (stereo not given)	-16.8	2.7	-6.4	4.8	57.1*	66.4*
Cc1ccc(NC(=S)N2CCC(NC(=O)c3ccc(F)cc3)CC2)cc1	-1.4	-3.5	3.5	13.6	-4.5	3.0
COc1ccc(OC)c(N2CC(O)(c3cccs3)[N+]3=C2SCCC3)c1 (stereo not given)	10.3	2.6	0.5	-1.5	-1.9	0.4

Screening results as filed in PubChem.
